Results on 11 compounds are retold here after PMC10170627 (RSC Chemical Biology, 2023).

Starred links: 1 amine or outer side, 2 acyl side, 3 side chain; linkers in the order of their positions; H or OH if unused. Positions of bridges follow the written chain, without caps; N, C: chain ends. Non-standard residues stand in square brackets, D forms with d. Residues, ends and D or L forms follow the SMILES beside them. Chains are numbered I, II in the order given. Actinocin(9to1) = Cc1c2oc3c(C)ccc(C(=O)[*:1])c3nc-2c(C(=O)[*:2])c(N)c1=O; NMeV = CN[C@H](C(=O)O)C(C)C; Sar = CNCC(=O)O

For one test, the system named is NCI 60-cell line panel. Description: NCI 60-cell line panel COMPARE analysis. It counts as cell-based. The conditions noted are these: five-dose data, Standard Agents GI50 library; 48 h.
The next test has as its system NPM1. Description: Nucleophosmin. It counts as cell-based, human. The conditions noted are these: A549; 24 h; 5 nM actinomycin D, 5 μM cisplatin, 5 μM compound 1.
For test [1], the system named is E. coli BL21(DE3). Description: Bacteria growth inhibition. In kind it is cell-based, Escherichia coli. The conditions noted are these: 0-100 μM, 16 h. In a few lines:
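MIC taken as the lowest test compound concentration at which no bacterial growth was observed.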

In the next test the target is E. coli DNA gyrase (Escherichia coli, UniProt P0AES4+P0AES6). Description: Inhibition of DNA gyrase activity. It counts as biochemical. Particulars: positive control.
Sequence of E. coli DNA gyrase (P0AES4 whole entry, one chain of several): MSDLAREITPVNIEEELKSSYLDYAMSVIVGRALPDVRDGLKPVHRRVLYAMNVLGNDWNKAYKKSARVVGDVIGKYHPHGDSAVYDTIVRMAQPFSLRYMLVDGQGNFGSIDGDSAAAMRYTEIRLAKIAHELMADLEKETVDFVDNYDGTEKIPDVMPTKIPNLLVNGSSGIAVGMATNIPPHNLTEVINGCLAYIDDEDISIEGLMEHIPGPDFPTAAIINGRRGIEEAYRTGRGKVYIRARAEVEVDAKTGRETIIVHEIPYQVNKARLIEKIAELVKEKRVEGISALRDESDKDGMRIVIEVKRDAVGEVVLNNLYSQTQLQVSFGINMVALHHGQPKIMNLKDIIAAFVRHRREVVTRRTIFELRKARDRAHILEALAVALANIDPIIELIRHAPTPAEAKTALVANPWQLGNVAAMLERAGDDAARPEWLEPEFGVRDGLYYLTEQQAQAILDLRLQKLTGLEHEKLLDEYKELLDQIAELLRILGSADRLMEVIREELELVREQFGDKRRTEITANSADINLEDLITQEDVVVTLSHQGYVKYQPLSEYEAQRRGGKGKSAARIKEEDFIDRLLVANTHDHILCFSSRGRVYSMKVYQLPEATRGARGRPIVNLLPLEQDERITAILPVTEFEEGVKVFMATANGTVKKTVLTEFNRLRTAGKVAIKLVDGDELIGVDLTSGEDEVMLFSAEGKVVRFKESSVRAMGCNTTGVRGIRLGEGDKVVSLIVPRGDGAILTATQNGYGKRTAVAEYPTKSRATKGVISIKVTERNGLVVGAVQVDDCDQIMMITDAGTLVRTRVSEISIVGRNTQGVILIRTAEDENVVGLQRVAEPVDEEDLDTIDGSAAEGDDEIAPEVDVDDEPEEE
The subject of another test is DU145 spheroids. Description: Cytotoxicity in DU145 spheroids. It counts as cell-based. The conditions noted are these: read-out: IC50 (St. dev.) DU145 spheroids; 72 h; triplicate.
The test system of another test is HL-60. Particulars: read-out: IC50 (St. dev.) HL-60; ref prior work (footnote d); cited from earlier work.
In a further test the test system is HEL299. Description: Cell cytotoxicity. In kind it is cell-based. Particulars: read-out: IC50 (St. dev.) HEL299; 72 h; triplicate. The essentials:
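Healthy lung fibroblasts were treated with each test compound. IC50 is the average of triplicate measurements, reported with standard deviation. Selectivity index is the HEL299 IC50 divided by the A549 IC50.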

Test [2] deals with E. coli BL21(DE3). Description: Bacterial cytological profiling. It counts as cell-based, Escherichia coli.
In test [3] the test system is HeLa parental and XPA knockout cells. Put plainly: HeLa parental and XPA knockout cytotoxicity. It counts as cell-based. Particulars: 72 h.

Consider `Cc1c2oc3c(C)ccc(C(=O)N[C@@H]4C(=O)N[C@H](C(C)C)C(=O)N5CCC[C@H]5C(=O)N(C)CC(=O)N(C)[C@@H](C(C)C)C(=O)O[C@@H]4C)c3nc-2c(C(=O)N[C@@H]2C(=O)N[C@H](C(C)C)C(=O)N3CCC[C@H]3C(=O)N(C)CC(=O)N(C)[C@@H](C(C)C)C(=O)O[C@@H]2C)c(N)c1=O` [Actinomycin D] (I: T[dV]P[Sar][NMeV] / II: T[dV]P[Sar][NMeV]; ester I:1-I:C, II:1-II:C; linker I:N-II:N via Actinocin(9to1)), for which, in the test with NCI 60-cell line panel, the “COMPARE correlation (Pearson correlation coefficient) to compound 2” value (from here on “COMPARE correlation”) turned out to be 0.69. For the same compound, the NPM1 distribution phenotype result in the test with NPM1 is “delocalized NPM1 phenotype”.
For `CO[C@@H]1[C@H](O)C[C@@H](O[C@@H]2C[C@H](Oc3cc4cc5c(c(O)c4c(O)c3C)C(=O)[C@@H](O[C@H]3C[C@@H](O[C@H]4C[C@@H](O[C@H]6C[C@](C)(O)[C@@H](OC(C)=O)[C@H](C)O6)[C@H](O)[C@@H](C)O4)[C@H](O)[C@@H](C)O3)[C@H]([C@H](OC)C(=O)[C@@H](O)[C@@H](C)O)C5)O[C@H](C)[C@@H]2OC(C)=O)O[C@@H]1C` [Chromomycin A3], the “COMPARE correlation” value with NCI 60-cell line panel was found to be 0.85.
Regarding `CN(C)[C@@H]1C(O)=C(C(N)=O)C(=O)[C@@]2(O)C(O)=C3C(=O)c4c(O)cccc4[C@@](C)(O)[C@H]3C[C@@H]12` [tetracycline], the bacterial growth inhibition entry with E. coli BL21(DE3) [1] was “inhibited bacterial growth”.
On to `CO[C@H]1/C=C/O[C@@]2(C)Oc3c(C)c(O)c4c(O)c(c(/C=N/N5CCN(C)CC5)c(O)c4c3C2=O)NC(=O)/C(C)=C\C=C\[C@H](C)[C@H](O)[C@@H](C)[C@@H](O)[C@@H](C)[C@H](OC(C)=O)[C@@H]1C` [rifampicin], for which the bacterial growth inhibition entry with E. coli BL21(DE3) [1] is given as “inhibited bacterial growth”.
In the case of `COc1cccc2c1C(=O)c1c(O)c3c(c(O)c1C2=O)C[C@@](O)(C(=O)CO)C[C@@H]3O[C@H]1C[C@H](N)[C@H](O)[C@H](C)O1` [Doxorubicin], the “COMPARE correlation” value in the test on NCI 60-cell line panel amounted to 0.55.
For `O=C(O)c1cn(C2CC2)c2cc(N3CCNCC3)c(F)cc2c1=O` [Ciprofloxacin], the “concentration at which the supercoiled form was lost” value on E. coli DNA gyrase was found to be 0.75 µM.
As for `N.N.[Cl][Pt][Cl]` [Cisplatin], the figures for the IC50 with DU145 spheroids, in the test with HL-60 and in the test with HEL299 were 5.28 µM, 3.1 µM and 3.05 µM, respectively. Further, the “COMPARE correlation” value in the test with NCI 60-cell line panel is listed as −0.16. Also, the bacterial growth inhibition result in the test on E. coli BL21(DE3) [1] was “inhibited bacterial growth”. For the same compound, in the test with E. coli BL21(DE3) [2] (E. coli treated at the MIC, 24 h), the average filament length was found to be 53 μm. In addition, the NPM1 distribution phenotype result in the test on NPM1 is recorded as “Smaller changes in NPM1 distribution”. Moreover, the “sensitization of XPA knockout versus parental HeLa” value in test [3] is recorded as 4 fold.
With `CC(=O)O[C@H]1C(=O)[C@@]2(C)[C@H]([C@H](OC(=O)c3ccccc3)[C@]3(O)C[C@H](OC(=O)[C@H](O)[C@@H](NC(=O)c4ccccc4)c4ccccc4)C(C)=C1C3(C)C)[C@]1(OC(C)=O)CO[C@@H]1C[C@@H]2O` [Paclitaxel], the “COMPARE correlation” value with NCI 60-cell line panel turned out to be 0.71. Further, the bacterial growth inhibition result in the test on E. coli BL21(DE3) [1] was “inhibited bacterial growth except for paclitaxel”. In addition, in the test with E. coli BL21(DE3) [2] (E. coli), the filamentation entry is listed as “no filament formation”.
For the compound `CC[C@]1(O)C[C@@H]2CN(CCc3c([nH]c4ccccc34)[C@@](C(=O)OC)(c3cc4c(cc3OC)N(C)[C@H]3[C@@](O)(C(=O)OC)[C@H](OC(C)=O)[C@]5(CC)C=CCN6CC[C@]43[C@@H]65)C2)C1` [Vinblastine], the “COMPARE correlation” value in the test with NCI 60-cell line panel was found to be 0.64.
Still for that read-out and setting: to `N.N.O=C([O-])C1(C(=O)[O-])CCC1.[Pt+2]` [Carboplatin] belongs 0.12.
Still for that read-out and setting: to `COc1cc([C@@H]2c3cc4c(cc3[C@@H](O[C@@H]3O[C@@H]5CO[C@@H](C)O[C@H]5[C@H](O)[C@H]3O)[C@H]3COC(=O)[C@H]23)OCO4)cc(OC)c1O` [Etoposide] belongs 0.39.
